Measured values published in ChEMBL document CHEMBL1955860, “Design, synthesis, and biological evaluation of 4-arylmethyl-1-phenylpyrazole and 4-aryloxy-1-phenylpyrazole derivatives as novel androgen receptor antagonists” (Bioorg Med Chem, 2012).

Legend:
[1] = Anticancer activity against human LNCaP-hr cells assessed as prostate specific antigen level at 1 uM after 3 days by enzyme immunoassay relative to control; assay type: functional
How it was run: (§1)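 LNCaP-hr cells (CRPC model, T877A AR) seeded at 40,000 cells/well in phenol red-free RPMI1640 with 10% DCC-FBS; compounds at 1–10 µM added next day; secreted PSA measured and expressed as % of control; n = 3.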

[2] = Anticancer activity against human LNCaP-hr cells assessed as prostate specific antigen level at 10 uM after 3 days by enzyme immunoassay relative to control; assay type: functional; how it was run: as §1
[3] = Anticancer activity against human LNCaP-hr cells xenografted in BALB/c athymic nude mouse assessed as prostate specific antigen level in plasma at 40 mg/kg, po bid after 28 days relative to control; assay type: functional
How it was run: (§2)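 Mice castrated, then given LNCaP-hr cells (5 × 10⁷ cells/mL in PBS/Matrigel 1:1) s.c. in flank the same day; grouped at ~100–300 mm³ tumor volume (n = 6/group); from next day, oral dosing in 0.5% methylcellulose vehicle, bid or qd, 28 days. T/C% = tumor volume increase in treated/vehicle group × 100; serum/plasma PSA at end by ELISA.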

Mus musculus [4] = experiment: Toxicity in athymic nude BALB/c mouse xenografted with human LNCaP-hr cells assessed as body weight loss at 40 mg/kg, po bid after 28 days; assay type: organism-based; design: dose 40 mg/kg, route oral; conditions: in vivo
How it was run: (§3)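 Castrated mice bearing s.c. LNCaP-hr xenografts (n = 6/group), dosed orally twice daily for 28 days in 0.5% methylcellulose vehicle; body weight tracked over the treatment period versus castration + vehicle controls.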

[5] = Anticancer activity against human LNCaP-hr cells xenografted in BALB/c athymic nude mouse assessed as change in tumor volume at 40 mg/kg, po bid after 28 days relative to control; assay type: functional; how it was run: as §2
Mus musculus [6] = experiment: Toxicity in athymic nude BALB/c mouse xenografted with human LNCaP-hr cells assessed as body weight loss at 20 mg/kg, po bid after 28 days; assay type: organism-based; design: dose 20 mg/kg, route oral; conditions: in vivo; how it was run: as §3
[7] = Anticancer activity against human LNCaP-hr cells xenografted in BALB/c athymic nude mouse assessed as prostate specific antigen level in plasma at 20 mg/kg, po bid after 28 days relative to control; assay type: functional; how it was run: as §2
Mus musculus [8] = experiment: Toxicity in athymic nude BALB/c mouse xenografted with human LNCaP-hr cells assessed as body weight loss at 50 mg/kg, po bid after 28 days; assay type: organism-based; design: dose 50 mg/kg, route oral; conditions: in vivo; how it was run: as §3
[9] = Anticancer activity against human LNCaP-hr cells xenografted in BALB/c athymic nude mouse assessed as change in tumor volume at 20 mg/kg, po bid after 28 days relative to control; assay type: functional; how it was run: as §2
[10] = Anticancer activity against human LNCaP-hr cells xenografted in BALB/c athymic nude mouse assessed as prostate specific antigen level in plasma at 50 mg/kg, po bid after 28 days relative to control; assay type: functional; how it was run: as §2
[11] = Anticancer activity against human LNCaP-hr cells xenografted in BALB/c athymic nude mouse assessed as change in tumor volume at 50 mg/kg, po bid after 28 days relative to control; assay type: functional; how it was run: as §2
[12] = Anticancer activity against human LNCaP-hr cells xenografted in BALB/c athymic nude mouse assessed as prostate specific antigen level in plasma at 100 mg/kg, po qd after 28 days relative to control; assay type: functional; how it was run: as §2
[13] = Anticancer activity against human LNCaP-hr cells xenografted in BALB/c athymic nude mouse assessed as change in tumor volume at 100 mg/kg, po qd after 28 days relative to control; assay type: functional; how it was run: as §2

## Cc1nn(-c2ccc(C#N)c(Cl)c2)c(C)c1Cc1ccc(C(=O)NC(C)(C)C)cc1
[1]
  Activity: 33%
[2]
  Activity: 57%

## Cc1nn(-c2ccc(C#N)c(Cl)c2)c(C)c1Cc1ccc(C(=O)NCC(C)(C)O)cc1
[3]
  T/C: 23%
Mus musculus [4]
  Activity: Non-toxic
[5]
  T/C: 3%
Mus musculus [6]
  Activity: Non-toxic
[1]
  Activity: 27%
[7]
  T/C: 88%
[2]
  Activity: 31%
Mus musculus [8]
  Activity: Non-toxic
[9]
  T/C: 15%

## Cc1nn(-c2ccc(C#N)c(Cl)c2)c(C)c1Cc1ccc(C(=O)N2CCOCC2)cc1
[1]
  Activity: 35%

## Cc1nn(-c2ccc(C#N)c(Cl)c2)c(C)c1Oc1ccc(C(=O)NCC(C)(C)O)cc1
[1]
  Activity: 33%
[2]
  Activity: >100%

## Cc1nn(-c2ccc(C#N)c(Cl)c2)c(C)c1Cc1cccc(C(N)=O)c1
[1]
  Activity: 21%
[2]
  Activity: 35%

## Cc1nn(-c2ccc(C#N)c(Cl)c2)c(C)c1Cc1ccc(C(N)=O)cc1
[1]
  Activity: 76%

## Cc1nn(-c2ccc(C#N)c(Cl)c2)c(C)c1Cc1ccc(C(=O)N(C)C)cc1
[1]
  Activity: 21%

## Cc1nn(-c2ccc(C#N)c(Cl)c2)c(C)c1Cc1ccc(C(=O)NCCO)cc1
[1]
  Activity: 33%

## Cc1nn(-c2ccc(C#N)c(Cl)c2)c(C)c1Oc1ccc(C(=O)N2CCOCC2)cc1
[1]
  Activity: 22%
[2]
  Activity: 22%

## CC(=O)Nc1ccc(Oc2c(C)nn(-c3ccc(C#N)c(Cl)c3)c2C)nc1
[1]
  Activity: 8%
[2]
  Activity: 14%

## Cc1nn(-c2ccc(C#N)c(Cl)c2)c(C)c1Oc1ccc(NC(=O)C(C)(C)C)cn1
[10]
  T/C: 17%
[11]
  T/C: 2%
[1]
  Activity: 8%
[2]
  Activity: 5%

## CC(=O)Nc1ccc(Oc2c(C)nn(-c3ccc(C#N)c(Cl)c3)c2C)cn1
[1]
  Activity: 11%
[2]
  Activity: 39%

## CC(O)(CS(=O)(=O)c1ccc(F)cc1)C(=O)Nc1ccc(C#N)c(C(F)(F)F)c1 (configuration not stated) [BICALUTAMIDE]
[12]
  T/C: 142%
[13]
  T/C: 37%
[2]
  Activity: >100%
